Assay results taken from PMC5392356 (Nature chemical biology, 2017).

Columns and labels:
[1] = target: T1, Brd2 (Homo sapiens, UniProt P25440); test: BET protein degradation in HeLa cells, Western blot; type: cell-based; conditions: 24 h
Procedure, shortened: (§1)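 HeLa cells were kept in DMEM with 10% FBS, […], penicillin/streptomycin at 37 °C, 5% CO2. They were seeded in six-well plates and treated the next day. They were PBS-washed and lysed on ice in RIPA with protease inhibitors, Benzonase and 0.5 mM MgCl2, then sonicated and centrifuged. Protein was quantified by BCA. Immunoblots used Brd2, Brd3, Brd4 and β-actin antibodies with IRDye 800CW secondaries; band intensities were quantified on an Odyssey imager.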

[2] = target: VCB and Brd4^BD2 (Homo sapiens, UniProt O60885+P40337); test: ITC, VCB titrated into PROTAC:BD complex; type: binding
Sequence of VCB and Brd4^BD2 (P40337 54-213, other chains not shown): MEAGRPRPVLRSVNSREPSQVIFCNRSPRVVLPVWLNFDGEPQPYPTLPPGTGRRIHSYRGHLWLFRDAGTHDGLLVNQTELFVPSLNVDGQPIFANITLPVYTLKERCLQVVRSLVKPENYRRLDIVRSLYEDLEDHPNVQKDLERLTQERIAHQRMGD
Sequence of VCB and Brd4^BD2 (Q15370 1-104, other chains not shown, further chain): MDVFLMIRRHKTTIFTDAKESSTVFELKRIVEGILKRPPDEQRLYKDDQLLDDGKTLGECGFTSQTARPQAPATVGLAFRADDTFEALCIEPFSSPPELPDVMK
Sequence of VCB and Brd4^BD2 (Q15369 17-112, other chains not shown, further chain): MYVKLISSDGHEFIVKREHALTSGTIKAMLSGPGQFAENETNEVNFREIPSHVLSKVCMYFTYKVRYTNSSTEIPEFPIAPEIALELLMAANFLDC

[3] = target: T2, Brd3 (Homo sapiens, UniProt Q15059); test: BET protein degradation in HeLa cells, Western blot; type: cell-based; conditions: 24 h
T2 sequence (Q15059 whole entry): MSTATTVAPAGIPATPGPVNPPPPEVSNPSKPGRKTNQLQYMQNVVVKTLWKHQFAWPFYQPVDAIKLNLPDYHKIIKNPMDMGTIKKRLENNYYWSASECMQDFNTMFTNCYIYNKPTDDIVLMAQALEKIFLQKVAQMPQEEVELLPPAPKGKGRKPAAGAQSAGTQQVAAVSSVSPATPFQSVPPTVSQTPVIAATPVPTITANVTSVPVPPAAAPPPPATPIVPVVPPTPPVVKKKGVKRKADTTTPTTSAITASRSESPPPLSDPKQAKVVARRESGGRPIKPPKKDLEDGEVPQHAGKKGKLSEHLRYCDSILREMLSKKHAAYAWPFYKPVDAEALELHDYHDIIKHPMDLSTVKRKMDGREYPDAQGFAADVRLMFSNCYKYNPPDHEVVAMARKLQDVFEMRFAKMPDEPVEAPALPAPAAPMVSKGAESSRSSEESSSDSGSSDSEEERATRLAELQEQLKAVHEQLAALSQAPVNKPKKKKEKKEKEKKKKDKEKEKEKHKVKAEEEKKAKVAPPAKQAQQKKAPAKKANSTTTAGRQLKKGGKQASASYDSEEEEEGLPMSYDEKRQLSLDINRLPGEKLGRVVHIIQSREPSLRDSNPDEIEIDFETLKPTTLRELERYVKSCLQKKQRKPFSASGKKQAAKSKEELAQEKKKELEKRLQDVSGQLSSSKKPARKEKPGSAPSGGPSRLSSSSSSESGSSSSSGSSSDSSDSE
Procedure, shortened: as §1

[4] = target: T1, Brd2; test: Isobaric tagging; type: cell-based; conditions: HeLa cells, 24 h, proteomics
[5] = target: T3, Brd4 (Homo sapiens, UniProt O60885); test: BET protein degradation in HeLa cells, Western blot; type: cell-based; conditions: 24 h, 1–3 μM
Procedure, shortened: as §1

[6] = target: T2, Brd3; test: Isobaric tagging; type: cell-based; conditions: HeLa cells, 24 h, proteomics
[7] = target: T3, Brd4; test: Isobaric tagging; type: cell-based; conditions: HeLa cells, AT1 1 µM, 24 h; 5,674 proteins quantified
[8] = ITC 25 °C, VCB into PROTAC:Brd4^BD2 vs VCB into PROTAC

T1 sequence (P25440 whole entry): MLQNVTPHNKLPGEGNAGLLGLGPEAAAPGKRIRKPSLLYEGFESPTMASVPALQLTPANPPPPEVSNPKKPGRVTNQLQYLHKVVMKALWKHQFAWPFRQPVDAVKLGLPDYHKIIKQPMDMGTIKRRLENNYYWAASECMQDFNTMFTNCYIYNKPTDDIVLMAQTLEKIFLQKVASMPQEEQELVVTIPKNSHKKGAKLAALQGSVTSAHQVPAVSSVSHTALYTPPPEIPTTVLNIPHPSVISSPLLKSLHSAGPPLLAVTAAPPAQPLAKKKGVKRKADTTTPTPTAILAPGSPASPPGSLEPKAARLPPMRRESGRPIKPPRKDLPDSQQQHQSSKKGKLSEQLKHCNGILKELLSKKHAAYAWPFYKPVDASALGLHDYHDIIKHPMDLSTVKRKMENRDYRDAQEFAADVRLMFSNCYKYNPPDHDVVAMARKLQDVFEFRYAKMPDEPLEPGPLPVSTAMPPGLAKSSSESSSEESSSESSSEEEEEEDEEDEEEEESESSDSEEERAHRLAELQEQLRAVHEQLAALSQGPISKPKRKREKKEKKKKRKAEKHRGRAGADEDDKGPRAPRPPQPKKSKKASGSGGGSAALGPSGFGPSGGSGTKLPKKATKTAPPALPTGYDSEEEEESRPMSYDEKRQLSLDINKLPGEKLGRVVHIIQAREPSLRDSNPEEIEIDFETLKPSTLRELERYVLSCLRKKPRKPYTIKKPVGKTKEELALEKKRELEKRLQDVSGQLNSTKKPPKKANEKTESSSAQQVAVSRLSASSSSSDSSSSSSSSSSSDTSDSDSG

activity against Brd2 (protein level by immunoblot) [1]: negligible activity
ΔpKd (pKd ternary − pKd binary) [2, 8]: 0.84 ± 0.07
α (cooperativity, Kd binary/Kd ternary) [2, 8]: 7
ΔG (binary + ternary), stability of ternary complex ([2]; ITC, Brd4^BD2): -20.2 ± 0.2 kcal/mol
activity against Brd3 (protein level by immunoblot) [3]: negligible activity
effect on protein level of Brd2 [4]: no effect on protein levels
Brd4 protein level by immunoblot [5]: depletion of Brd4
effect on protein level of Brd3 [6]: no effect on protein levels
Brd4 protein level after treatment (depleted to) [7]: ~ 40%
Structure (SMILES): CC(=O)N[C@H](C(=O)N1C[C@H](O)C[C@H]1C(=O)NCc1ccc(-c2scnc2C)cc1)C(C)(C)SCCCCCCNC(=O)C[C@@H]1N=C(c2ccc(Cl)cc2)c2c(sc(C)c2C)-n2c(C)nnc21 [AT1, (2S,4R)-1-((R)-2-acetamido-3-((6-(2-((S)-4-(4-chlorophenyl)-2,3,9-trimethyl-6H-thieno[3,2-f][1,2,4]triazolo[4,3-a][1,4]diazepin-6-yl)acetamido)hexyl)thio)-3-methylbutanoyl)-4-hydroxy-N-(4-(4-methylthiazol-5-yl)benzyl)pyrrolidine-2-carboxamide]
